In ChEMBL document CHEMBL1909601, “Synthesis and structure-activity relationship studies of dihydronaphthyridinediones as a novel structural class of potent and selective PDE7 inhibitors” (Bioorg Med Chem Lett, 2011):

Legend:
[1] = target: High affinity 3',5'-cyclic-AMP phosphodiesterase 7A (Homo sapiens, UniProt Q13946); experiment: Inhibition of human recombinant PDE7A1 expressed in baculovirus infected insect Sf21 cells after 30 mins by scintillation proximity assay
Method in brief: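 Full-length human recombinant PDE7A1 produced in baculovirus-infected Sf21 cells. SPA read-out with [3H]-cAMP at 20 nM in 80 mM Tris/10 mM MgSO4, pH 7.4. Reaction run 30 min at 37 °C before bead addition and scintillation counting. Background measured without enzyme. IC50 derived.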

[2] = target: 3',5'-cyclic-AMP phosphodiesterase 4A (Homo sapiens, UniProt P27815); experiment: Inhibition of human recombinant PDE4A4 expressed in baculovirus infected insect Sf21 cells after 30 mins by scintillation proximity assay
Method in brief: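 Full-length human recombinant enzyme expressed in baculovirus-infected Sf21 cells. Scintillation proximity assay with 500 nM [3H]-cAMP substrate in 80 mM Tris/10 mM MgSO4, pH 7.4. Incubated 30 min at 37 °C, then SPA beads added and plates counted. Background taken in presence of 10 µM rolipram. IC50 reported.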

[3] = target: Dual specificity calcium/calmodulin-dependent 3',5'-cyclic nucleotide phosphodiesterase 1B (Homo sapiens, UniProt Q01064); experiment: Inhibition of human recombinant PDE1B
[4] = target: cGMP-dependent 3',5'-cyclic phosphodiesterase (Homo sapiens, UniProt O00408); experiment: Inhibition of human recombinant PDE2A
[5] = target: cGMP-inhibited 3',5'-cyclic phosphodiesterase 3A (Homo sapiens, UniProt Q14432); experiment: Inhibition of human recombinant PDE3A
[6] = target: cGMP-specific 3',5'-cyclic phosphodiesterase (Homo sapiens, UniProt O76074); experiment: Inhibition of human recombinant PDE5A
[7] = target: High affinity cAMP-specific and IBMX-insensitive 3',5'-cyclic phosphodiesterase 8A (Homo sapiens, UniProt O60658); experiment: Inhibition of human recombinant PDE8A
[8] = target: High affinity cGMP-specific 3',5'-cyclic phosphodiesterase 9A (Homo sapiens, UniProt O76083); experiment: Inhibition of human recombinant PDE9A
[9] = target: cAMP and cAMP-inhibited cGMP 3',5'-cyclic phosphodiesterase 10A (Homo sapiens, UniProt Q9Y233); experiment: Inhibition of human recombinant PDE10A
[10] = target: Dual 3',5'-cyclic-AMP and -GMP phosphodiesterase 11A (Homo sapiens, UniProt Q9HCR9); experiment: Inhibition of human recombinant PDE11A
[11] = Inhibition of bovine PDE6; parameters: species or system Bos taurus
[12] = organism: Homo sapiens; experiment: Selectivity ratio of IC50 for human recombinant PDE4A4 to IC50 for human recombinant PDE7A1
Method in brief: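 Ratio of IC50 values for the two enzymes. PDE4A4 run at 500 nM [3H]-cAMP with a 10 µM rolipram background; PDE7A1 run at 20 nM [3H]-cAMP with a no-enzyme background. Both used full-length human enzymes from Sf21 cells, 30 min at 37 °C, pH 7.4 Tris/MgSO4, SPA read-out.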

Sequence of High affinity cGMP-specific 3',5'-cyclic phosphodiesterase 9A (O76083 whole entry): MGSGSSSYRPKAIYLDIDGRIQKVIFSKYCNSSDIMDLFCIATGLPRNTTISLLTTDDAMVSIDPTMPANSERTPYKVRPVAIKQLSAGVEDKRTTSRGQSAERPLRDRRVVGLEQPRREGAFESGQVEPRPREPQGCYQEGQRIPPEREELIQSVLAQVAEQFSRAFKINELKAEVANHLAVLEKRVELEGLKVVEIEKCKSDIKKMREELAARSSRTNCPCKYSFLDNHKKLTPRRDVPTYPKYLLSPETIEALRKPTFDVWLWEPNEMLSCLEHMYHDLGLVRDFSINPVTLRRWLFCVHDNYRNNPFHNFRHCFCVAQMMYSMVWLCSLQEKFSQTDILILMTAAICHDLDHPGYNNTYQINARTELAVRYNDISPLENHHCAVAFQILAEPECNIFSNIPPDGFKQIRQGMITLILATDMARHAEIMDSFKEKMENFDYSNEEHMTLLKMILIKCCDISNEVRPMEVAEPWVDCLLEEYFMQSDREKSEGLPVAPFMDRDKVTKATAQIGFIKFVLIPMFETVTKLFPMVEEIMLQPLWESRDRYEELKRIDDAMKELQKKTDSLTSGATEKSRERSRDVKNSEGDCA
Sequence of High affinity 3',5'-cyclic-AMP phosphodiesterase 7A (Q13946 whole entry): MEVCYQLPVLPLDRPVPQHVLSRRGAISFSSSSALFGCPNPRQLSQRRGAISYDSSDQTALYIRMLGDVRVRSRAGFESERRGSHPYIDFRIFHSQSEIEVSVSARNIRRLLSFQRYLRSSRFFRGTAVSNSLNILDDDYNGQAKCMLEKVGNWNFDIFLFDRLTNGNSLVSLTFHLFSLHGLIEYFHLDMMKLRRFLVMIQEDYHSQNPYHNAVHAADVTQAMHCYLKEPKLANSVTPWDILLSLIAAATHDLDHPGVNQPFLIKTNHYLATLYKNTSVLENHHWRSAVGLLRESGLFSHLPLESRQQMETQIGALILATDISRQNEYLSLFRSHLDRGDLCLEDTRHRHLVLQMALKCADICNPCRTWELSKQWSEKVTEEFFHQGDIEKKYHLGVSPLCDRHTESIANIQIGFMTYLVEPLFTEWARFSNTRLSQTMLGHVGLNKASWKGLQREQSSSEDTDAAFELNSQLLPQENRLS
Sequence of Dual specificity calcium/calmodulin-dependent 3',5'-cyclic nucleotide phosphodiesterase 1B (Q01064 whole entry): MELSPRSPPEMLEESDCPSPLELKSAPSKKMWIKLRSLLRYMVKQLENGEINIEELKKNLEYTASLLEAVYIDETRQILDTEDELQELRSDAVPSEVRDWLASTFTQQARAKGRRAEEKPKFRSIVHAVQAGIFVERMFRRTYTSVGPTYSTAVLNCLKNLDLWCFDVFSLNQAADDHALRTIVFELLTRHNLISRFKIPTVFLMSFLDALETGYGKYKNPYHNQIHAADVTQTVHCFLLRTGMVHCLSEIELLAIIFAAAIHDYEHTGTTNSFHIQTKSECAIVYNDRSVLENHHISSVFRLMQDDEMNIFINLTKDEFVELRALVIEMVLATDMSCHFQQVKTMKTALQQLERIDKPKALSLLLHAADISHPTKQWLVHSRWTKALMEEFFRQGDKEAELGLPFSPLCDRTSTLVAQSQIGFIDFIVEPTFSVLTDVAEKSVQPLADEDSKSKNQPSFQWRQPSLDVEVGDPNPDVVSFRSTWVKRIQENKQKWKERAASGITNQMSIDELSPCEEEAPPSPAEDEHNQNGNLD
Sequence of High affinity cAMP-specific and IBMX-insensitive 3',5'-cyclic phosphodiesterase 8A (O60658 whole entry): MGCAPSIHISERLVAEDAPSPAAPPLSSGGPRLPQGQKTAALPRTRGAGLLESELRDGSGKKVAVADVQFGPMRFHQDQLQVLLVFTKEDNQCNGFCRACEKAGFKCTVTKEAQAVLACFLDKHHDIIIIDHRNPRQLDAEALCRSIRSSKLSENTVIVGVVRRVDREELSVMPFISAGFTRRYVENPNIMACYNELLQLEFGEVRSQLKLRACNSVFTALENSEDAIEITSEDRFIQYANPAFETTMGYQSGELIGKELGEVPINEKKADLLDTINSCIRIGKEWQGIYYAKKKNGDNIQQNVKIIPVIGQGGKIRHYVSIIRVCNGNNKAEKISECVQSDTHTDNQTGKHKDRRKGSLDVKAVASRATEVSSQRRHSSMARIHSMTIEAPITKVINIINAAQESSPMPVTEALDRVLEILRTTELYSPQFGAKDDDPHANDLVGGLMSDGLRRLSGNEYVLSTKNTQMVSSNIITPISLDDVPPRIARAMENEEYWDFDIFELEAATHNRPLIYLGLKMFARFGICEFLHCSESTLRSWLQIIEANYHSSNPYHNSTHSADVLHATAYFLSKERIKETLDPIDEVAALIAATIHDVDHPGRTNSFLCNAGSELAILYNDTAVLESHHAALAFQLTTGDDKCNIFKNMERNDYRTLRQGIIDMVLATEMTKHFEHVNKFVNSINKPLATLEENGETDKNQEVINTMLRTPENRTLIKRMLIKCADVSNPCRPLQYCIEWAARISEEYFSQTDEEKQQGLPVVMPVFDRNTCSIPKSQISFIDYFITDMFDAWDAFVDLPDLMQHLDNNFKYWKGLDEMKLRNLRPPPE
Sequence of Dual 3',5'-cyclic-AMP and -GMP phosphodiesterase 11A (Q9HCR9 whole entry): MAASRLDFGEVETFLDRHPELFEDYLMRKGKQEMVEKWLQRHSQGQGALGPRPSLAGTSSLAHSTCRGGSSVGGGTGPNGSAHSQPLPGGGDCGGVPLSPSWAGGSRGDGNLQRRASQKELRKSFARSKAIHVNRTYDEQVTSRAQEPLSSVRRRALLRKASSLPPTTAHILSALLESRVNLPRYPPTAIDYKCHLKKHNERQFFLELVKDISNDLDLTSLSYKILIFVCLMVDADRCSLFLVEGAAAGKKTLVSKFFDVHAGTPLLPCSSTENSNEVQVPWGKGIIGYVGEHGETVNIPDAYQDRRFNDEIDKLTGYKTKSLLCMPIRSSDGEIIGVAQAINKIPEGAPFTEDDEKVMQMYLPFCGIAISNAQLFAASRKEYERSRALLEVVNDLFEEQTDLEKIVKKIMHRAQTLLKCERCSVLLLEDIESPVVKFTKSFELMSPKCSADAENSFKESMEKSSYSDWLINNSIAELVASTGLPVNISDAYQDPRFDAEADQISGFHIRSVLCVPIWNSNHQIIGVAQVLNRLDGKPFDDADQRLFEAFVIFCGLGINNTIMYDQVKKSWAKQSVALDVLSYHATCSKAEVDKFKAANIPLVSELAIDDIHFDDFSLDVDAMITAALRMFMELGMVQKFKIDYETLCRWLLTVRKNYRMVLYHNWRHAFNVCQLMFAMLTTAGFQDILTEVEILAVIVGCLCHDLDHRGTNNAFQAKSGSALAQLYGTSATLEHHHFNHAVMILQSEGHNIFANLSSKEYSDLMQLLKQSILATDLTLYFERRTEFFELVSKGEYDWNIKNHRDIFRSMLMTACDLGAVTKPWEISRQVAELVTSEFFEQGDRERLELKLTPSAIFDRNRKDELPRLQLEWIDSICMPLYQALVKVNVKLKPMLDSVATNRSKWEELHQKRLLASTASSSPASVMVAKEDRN
Sequence of cAMP and cAMP-inhibited cGMP 3',5'-cyclic phosphodiesterase 10A (Q9Y233 whole entry): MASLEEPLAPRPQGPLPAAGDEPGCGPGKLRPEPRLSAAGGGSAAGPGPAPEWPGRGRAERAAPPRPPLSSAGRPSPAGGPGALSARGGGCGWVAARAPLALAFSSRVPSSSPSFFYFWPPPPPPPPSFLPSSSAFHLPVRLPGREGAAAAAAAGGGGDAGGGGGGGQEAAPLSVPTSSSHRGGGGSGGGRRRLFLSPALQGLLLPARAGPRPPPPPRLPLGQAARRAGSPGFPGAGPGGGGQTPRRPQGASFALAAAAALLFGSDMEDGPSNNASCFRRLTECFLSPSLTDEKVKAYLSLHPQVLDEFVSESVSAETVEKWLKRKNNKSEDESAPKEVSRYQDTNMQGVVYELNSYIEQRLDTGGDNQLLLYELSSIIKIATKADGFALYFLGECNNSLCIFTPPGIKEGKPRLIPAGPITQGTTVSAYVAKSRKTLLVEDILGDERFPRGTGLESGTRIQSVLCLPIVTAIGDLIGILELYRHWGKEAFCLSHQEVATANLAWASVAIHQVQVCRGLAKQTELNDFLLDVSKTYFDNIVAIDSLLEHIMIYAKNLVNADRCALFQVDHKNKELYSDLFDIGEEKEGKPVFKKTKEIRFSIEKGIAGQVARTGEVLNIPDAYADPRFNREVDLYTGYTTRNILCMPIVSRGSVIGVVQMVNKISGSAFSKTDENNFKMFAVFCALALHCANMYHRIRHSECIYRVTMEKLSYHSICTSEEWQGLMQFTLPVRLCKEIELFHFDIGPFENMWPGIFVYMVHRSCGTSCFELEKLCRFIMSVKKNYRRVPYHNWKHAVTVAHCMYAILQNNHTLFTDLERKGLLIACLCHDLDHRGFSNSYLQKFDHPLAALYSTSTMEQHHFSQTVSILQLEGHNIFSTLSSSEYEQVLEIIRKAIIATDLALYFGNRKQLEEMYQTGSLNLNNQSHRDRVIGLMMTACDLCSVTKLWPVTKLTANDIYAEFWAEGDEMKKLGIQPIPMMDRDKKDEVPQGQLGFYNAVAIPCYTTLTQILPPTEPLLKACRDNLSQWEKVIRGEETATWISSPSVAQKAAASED

| IC50 [1] | IC50 [2] | IC50 [3] | IC50 [4] | IC50 [5] | IC50 [6] | IC50 [7] | IC50 [8] | IC50 [9] | IC50 [10] | IC50 [11] | Ratio IC50 [12] | SMILES |
| --- | --- | --- | --- | --- | --- | --- | --- | --- | --- | --- | --- | --- |
| 60 nM | > 5000 nM | > 5000 nM | > 5000 nM | > 5000 nM | > 5000 nM | > 5000 nM | > 5000 nM | > 5000 nM | > 5000 nM | > 5000 nM | > 83 | CCN(CC)c1ccc(NC(=O)c2cn(Cc3c(F)cccc3Cl)c3ccc(=O)[nH]c3c2=O)cc1 |
| 13 nM | > 1000 nM | > 1000 nM | > 1000 nM | > 1000 nM | > 1000 nM | > 1000 nM | > 1000 nM | > 1000 nM | > 1000 nM | > 1000 nM | > 77 | O=C(Nc1ccc(N2CCOCC2)cc1)c1cn(Cc2c(F)cccc2Cl)c2ccc(=O)[nH]c2c1=O |
